Common to all, as to assay type: functional
Assay [1] deals with Candida albicans. Nature of the assay: Antifungal activity against fluconazole-resistant Candida albicans 01010 after 24 hrs. The procedure, abridged:
(§1)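 Broth serial dilution MIC per NCCLS in 96-well format; medium RPMI 1640 buffered with 0.165 M MOPS; compounds dissolved in DMSO and serially diluted in medium; clinical C. albicans isolates incubated at 35 °C, read at 24 h; MIC = lowest concentration giving turbidity […] inhibition relative to growth control; fluconazole and I-6 as control drugs.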

Assay [2] has as its system Candida albicans. The assay can be described thus: Antifungal activity against Candida albicans after 24 hrs. The method, boiled down:
(§2)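 Candida yeasts were tested by NCCLS microdilution in RPMI 1640 buffered with 0.165 M MOPS and incubated at 35 °C. Compounds were dissolved in DMSO and serially diluted in medium. Isolates came from ATCC or the clinic. The MIC was read at 24 h as the lowest concentration achieving ≥80% growth inhibition versus the control.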

Assay [3] has as its system Candida albicans. Nature of the assay: Antifungal activity against fluconazole-resistant Candida albicans 18 after 24 hrs. The method, boiled down:
as §1

For a further assay, the system named is Cryptococcus neoformans. Nature of the assay: Antifungal activity against Cryptococcus neoformans after 72 hrs. The procedure, abridged: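 Cryptococcus neoformans was tested by NCCLS serial dilution in MOPS-buffered (0.165 M) RPMI 1640 at 35 °C. Compounds were dissolved in DMSO and diluted in medium. The MIC was read at 72 h as the lowest concentration giving turbidity inhibition of ≥80% relative to the growth control.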

The next assay deals with Trichophyton rubrum. Nature of the assay: Antifungal activity against Trichophyton rubrum. The method, boiled down:
(§3)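 Dermatophytes were tested by NCCLS serial dilution in RPMI 1640 with 0.165 M MOPS and incubated at 28 °C. Compounds were dissolved in DMSO and diluted in medium. Strains came from ATCC or clinical isolates. The MIC was read at 7 d as the lowest concentration reducing turbidity by ≥80% relative to the drug-free control.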

The test system of a further assay is Microsporum. Nature of the assay: Antifungal activity against Microsporum gypseum. The method, boiled down: as §3
Assay [4] deals with Candida albicans. The assay can be described thus: Antifungal activity against fluconazole-resistant Candida albicans 0511655 after 24 hrs. The procedure, abridged:
as §1

The subject of another assay is Fonsecaea compacta. Nature of the assay: Antifungal activity against Fonsecaea compacta. The method, boiled down: (§4)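 NCCLS broth serial dilution in RPMI 1640 buffered with 0.165 M MOPS. Compounds were dissolved in DMSO and serially diluted in medium. Strains came from ATCC or clinical isolates. The growth MIC for filamentous fungi was read at 7 d, taken as the lowest concentration giving ≥80% turbidity inhibition versus the growth control.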

The next assay concerns Candida parapsilosis. Nature of the assay: Antifungal activity against Candida parapsilosis after 24 hrs. As to conditions: Lodderomyces parapsilosis. The method, boiled down:
as §2

Assay [5] concerns Candida albicans. Nature of the assay: Antifungal activity against fluconazole-resistant Candida albicans 25 after 24 hrs. The method, boiled down:
as §1

The subject of another assay is Aspergillus fumigatus. Nature of the assay: Antifungal activity against Aspergillus fumigatus. The method, boiled down:
as §4

Converted amounts (≈) assume the structure as drawn.

As to `CCCCCCCCCNC1CCc2c(cccc2OC)C1` (stereo not given), the MIC with Candida albicans [1] worked out at 16 µM (≈ 4.86 µg/mL); against Candida albicans [2], 0.0625 µM (≈ 0.019 µg/mL); in the assay on Candida albicans [3], 16 µM (≈ 4.86 µg/mL); in the assay on Cryptococcus neoformans it was 2 µM (≈ 0.607 µg/mL); against Trichophyton rubrum, 2 µM (≈ 0.607 µg/mL); in the assay on Microsporum, 4 µM (≈ 1.21 µg/mL). In addition, the MIC is 16 µM (≈ 4.86 µg/mL) against Candida albicans [4]; 0.5 µM (≈ 0.152 µg/mL) in the assay on Fonsecaea compacta; 0.5 µM (≈ 0.152 µg/mL) against Candida parapsilosis; 8 µM (≈ 2.43 µg/mL) with Candida albicans [5]; 8 µM (≈ 2.43 µg/mL) against Aspergillus fumigatus.

For `CCCCCCCCCNC1CCc2cc(O)ccc2C1` (stereo not given), the MIC turned out to be 4 µM (≈ 1.16 µg/mL) in the assay with Candida albicans [1]; 0.0625 µM (≈ 0.0181 µg/mL) in the assay with Candida albicans [2]; 4 µM (≈ 1.16 µg/mL) with Candida albicans [3]; 0.5 µM (≈ 0.145 µg/mL) with Cryptococcus neoformans; 1 µM (≈ 0.289 µg/mL) with Trichophyton rubrum; 0.5 µM (≈ 0.145 µg/mL) against Microsporum. In addition, the MIC was found to be 4 µM (≈ 1.16 µg/mL) against Candida albicans [4]; 1 µM (≈ 0.289 µg/mL) with Fonsecaea compacta; 4 µM (≈ 1.16 µg/mL) with Candida parapsilosis; 2 µM (≈ 0.579 µg/mL) against Candida albicans [5]; 32 µM (≈ 9.26 µg/mL) with Aspergillus fumigatus.

Consider `CCCCCCCCCCNC1CCc2cc(O)ccc2C1` (stereo not given), for which the MIC with Candida albicans [1] was 4 µM (≈ 1.21 µg/mL); against Candida albicans [2], 0.0625 µM (≈ 0.019 µg/mL); against Candida albicans [3], 2 µM (≈ 0.607 µg/mL); with Cryptococcus neoformans, 1 µM (≈ 0.303 µg/mL); in the assay with Trichophyton rubrum, 0.0625 µM (≈ 0.019 µg/mL); against Microsporum it was 8 µM (≈ 2.43 µg/mL). For the same compound, the MIC with Candida albicans [4] stood at 2 µM (≈ 0.607 µg/mL); against Fonsecaea compacta, 0.25 µM (≈ 0.0759 µg/mL); against Candida parapsilosis, 2 µM (≈ 0.607 µg/mL); with Candida albicans [5], 2 µM (≈ 0.607 µg/mL); with Aspergillus fumigatus, 16 µM (≈ 4.86 µg/mL).

Consider `CCCCCCCCCCNC1CCc2cccc(O)c2C1` (stereo not given), for which the minimum inhibitory concentration (MIC) against Candida albicans [1] is 16 µM (≈ 4.86 µg/mL); in the assay on Candida albicans [2], 0.0625 µM (≈ 0.019 µg/mL); against Candida albicans [3] it was 16 µM (≈ 4.86 µg/mL); in the assay on Cryptococcus neoformans, 16 µM (≈ 4.86 µg/mL); against Trichophyton rubrum, 8 µM (≈ 2.43 µg/mL); in the assay on Microsporum it was more than 64 µM. Further, the MIC came out at 16 µM (≈ 4.86 µg/mL) against Candida albicans [4], 64 µM (≈ 19.4 µg/mL) in the assay on Fonsecaea compacta, 16 µM (≈ 4.86 µg/mL) in the assay with Candida parapsilosis and 4 µM (≈ 1.21 µg/mL) against Candida albicans [5].

For the compound `CCCCCCCCCCNC1CCc2ccc(OC)cc2C1` (stereo not given), the MIC against Candida albicans [1] was determined as 4 µM (≈ 1.27 µg/mL); with Candida albicans [2], 0.0625 µM (≈ 0.0198 µg/mL); in the assay on Candida albicans [3] it was 4 µM (≈ 1.27 µg/mL); with Cryptococcus neoformans, 1 µM (≈ 0.318 µg/mL); in the assay with Trichophyton rubrum, 1 µM (≈ 0.318 µg/mL); against Microsporum, 2 µM (≈ 0.635 µg/mL). Moreover, the MIC in the assay on Candida albicans [4] came to 4 µM (≈ 1.27 µg/mL); against Fonsecaea compacta, 1 µM (≈ 0.318 µg/mL); with Candida parapsilosis, 0.25 µM (≈ 0.0794 µg/mL); with Candida albicans [5] it was 2 µM (≈ 0.635 µg/mL); against Aspergillus fumigatus it was 16 µM (≈ 5.08 µg/mL).

Turning to `CCCCCCCCCCNC1CCc2c(O)cccc2C1` (stereo not given), the MIC against Candida albicans [1] worked out at 16 µM (≈ 4.86 µg/mL); against Candida albicans [2], 0.0312 µM (≈ 0.00948 µg/mL); against Candida albicans [3], 32 µM (≈ 9.71 µg/mL); against Cryptococcus neoformans, 1 µM (≈ 0.303 µg/mL); against Trichophyton rubrum, 4 µM (≈ 1.21 µg/mL); in the assay on Microsporum, 1 µM (≈ 0.303 µg/mL). Besides, the minimal inhibitory concentration (MIC) was 32 µM (≈ 9.71 µg/mL) against Candida albicans [4]; 1 µM (≈ 0.303 µg/mL) against Fonsecaea compacta; 32 µM (≈ 9.71 µg/mL) against Candida parapsilosis; 32 µM (≈ 9.71 µg/mL) against Candida albicans [5]; more than 64 µM against Aspergillus fumigatus.

Take `CCCCCCCCCNC1CCc2cc(OC)ccc2C1` (stereo not given): the MIC with Candida albicans [1] worked out at 0.125 µM (≈ 0.0379 µg/mL); in the assay on Candida albicans [2], 0.0625 µM (≈ 0.019 µg/mL); with Candida albicans [3] it was 0.0625 µM (≈ 0.019 µg/mL); in the assay on Cryptococcus neoformans, 4 µM (≈ 1.21 µg/mL); with Trichophyton rubrum it was 1 µM (≈ 0.303 µg/mL); against Microsporum, 4 µM (≈ 1.21 µg/mL). Moreover, the MIC in the assay with Candida albicans [4] was found to be 0.0625 µM (≈ 0.019 µg/mL); against Fonsecaea compacta, 2 µM (≈ 0.607 µg/mL); in the assay with Candida parapsilosis it was 0.5 µM (≈ 0.152 µg/mL); against Candida albicans [5], 0.0625 µM (≈ 0.019 µg/mL); against Aspergillus fumigatus it was 64 µM (≈ 19.4 µg/mL).

Consider `CCCCCCCCCCNC1CCc2c(cccc2OC)C1` (stereo not given), for which the MIC in the assay on Candida albicans [1] is 8 µM (≈ 2.54 µg/mL); in the assay on Candida albicans [2], 0.0312 µM (≈ 0.00992 µg/mL); in the assay on Candida albicans [3], 4 µM (≈ 1.27 µg/mL); in the assay with Cryptococcus neoformans, 1 µM (≈ 0.318 µg/mL); with Trichophyton rubrum, 1 µM (≈ 0.318 µg/mL); in the assay on Microsporum, 4 µM (≈ 1.27 µg/mL). Moreover, the minimum inhibitory concentration (MIC) came out at 8 µM (≈ 2.54 µg/mL) in the assay on Candida albicans [4]; 1 µM (≈ 0.318 µg/mL) in the assay with Fonsecaea compacta; 8 µM (≈ 2.54 µg/mL) in the assay with Candida parapsilosis; 4 µM (≈ 1.27 µg/mL) in the assay on Candida albicans [5]; 16 µM (≈ 5.08 µg/mL) in the assay on Aspergillus fumigatus.

For the compound `CC(=O)N1CCN(c2ccc(OC[C@@H]3CO[C@@](Cn4ccnc4)(c4ccc(Cl)cc4Cl)O3)cc2)CC1` [KETOCONAZOLE], the minimal inhibitory concentration (MIC) in the assay with Candida albicans [1] came to 8 µM (≈ 4.25 µg/mL); in the assay with Candida albicans [3], 4 µM (≈ 2.13 µg/mL); against Candida albicans [4] it was 8 µM (≈ 4.25 µg/mL); in the assay with Candida albicans [5], 8 µM (≈ 4.25 µg/mL).

Regarding `CN(C/C=C/C#CC(C)(C)C)Cc1cccc2ccccc12` [TERBINAFINE], the minimum inhibitory concentration (MIC) against Candida albicans [1] is 32 µM (≈ 9.33 µg/mL); in the assay with Candida albicans [3], 8 µM (≈ 2.33 µg/mL); in the assay on Candida albicans [4], 8 µM (≈ 2.33 µg/mL); with Candida albicans [5], 4 µM (≈ 1.17 µg/mL).

Broadly, the MIC is the least concentration at which growth counts as inhibited. Low readings indicate inhibition by little substance, high ones a need for much substance.

The values above are taken from ChEMBL document CHEMBL1137547, “Synthesis and antifungal activities of novel 2-aminotetralin derivatives” (2007).
